The species named for experiment [1] is Mus musculus. Nature of the experiment: GST activity in the cytosols of small bowel mucosa of ICR/Ha mice was determined by using 1-Chloro-2,4-di nitrobenzene as the substrate. It is filed as functional. In outline: (§1)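 Mice (6-8 wk, groups of 4-5, semipurified diet) dosed po once daily for 3 days with 10 μmol in 0.2 mL cottonseed oil/10% ethanol. Vehicle-only controls. Killed 24 h after the last dose. Tissue homogenized in phosphate buffer pH 7.5, then spun at 100000g for 1 h to give cytosol. CDNB conjugation read at 340 nm, 30 °C, pH 6.5 phosphate, 5 mM GSH, 1 mM CDNB. Units µmol/min/mg protein, mean ± SD; ratio = treated/control.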

Experiment [2] is filed under the species Mus musculus. Briefly: Tissue acid-soluble sulfhydryl levels of small bowel mucosa of ICR/Ha mice. It is filed as functional. In outline: (§2)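 Same dosing: 10 μmol po daily for 3 days in cottonseed oil/10% ethanol, vehicle controls, tissues taken 24 h after the last dose. Homogenate (phosphate pH 7.5) used at once. Ellman method: equal volume 4% sulfosalicylic acid, then supernatant plus 9 volumes of 0.1 mM DTNB in 0.1 M phosphate pH 8.0. Read spectrophotometrically. Units µmol SH/g tissue, mean ± SD; ratio = treated/control.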

Experiment [3] can be described thus: Tissue acid-soluble sulfhydryl levels of liver of ICR/Ha mice. It is filed as functional, Mus musculus. In outline:
as §2

In experiment [4] the target is T1, Glutathione S-transferase Mu 1 (Mus musculus) (UniProt P10649).
T1 sequence (whole entry): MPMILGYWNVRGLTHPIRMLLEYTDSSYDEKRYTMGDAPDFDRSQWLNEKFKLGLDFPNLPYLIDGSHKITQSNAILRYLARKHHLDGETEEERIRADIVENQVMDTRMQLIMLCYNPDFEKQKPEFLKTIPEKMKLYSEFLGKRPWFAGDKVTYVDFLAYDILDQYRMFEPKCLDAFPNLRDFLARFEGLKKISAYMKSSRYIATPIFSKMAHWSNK
Briefly: Ratio is the compound /control(Specific activity in lung). In kind it is functional. In outline: as §1

The target of experiment [5] is T1, Glutathione S-transferase Mu 1 (Mus musculus). Briefly: GST activity in the cytosols of the forestomach of ICR/Ha mice was determined by using 1-Chloro-2,4-dinitrobenzene as the substrate. In kind it is functional, tissue-based. The settings on record: Stomach. In outline:
as §1

For experiment [6] the target is unchanged. Briefly: Ratio is the compound /control(Specific activity in forestomach). It is filed as functional, tissue-based. The settings on record: Stomach. In outline:
as §1

Experiment [7] in a line: Ratio is the compound /control(SH level in liver). It is filed as functional, Mus musculus. In outline: as §2
Experiment [8] deals with T1, Glutathione S-transferase Mu 1 (Mus musculus). Nature of the experiment: GST activity in the cytosols of the lung of ICR/Ha mice was determined by using 1-Chloro-2,4-dinitrobenzene as the substrate. It is filed as functional. In outline:
as §1

Experiment [9] shares this target. Nature of the experiment: Ratio is the compound /control(Specific activity in liver(GST)). In kind it is functional, tissue-based. In outline: as §1
Experiment [10] is filed under the species Mus musculus. Nature of the experiment: Ratio is the compound /control(SH in small bowel mucosa). It is filed as functional. In outline:
as §2

For experiment [11], the target named is T1, Glutathione S-transferase Mu 1 (Mus musculus). Briefly: Ratio is the compound /control(Specific activity in small bowel mucosa(GST)). In kind it is functional. In outline: as §1
The target is the same in experiment [12]. Nature of the experiment: GST activity in the cytosols of liver of ICR/Ha mice, using 1-Chloro-2,4-dinitrobenzene as substrate. It is filed as functional, tissue-based. In outline:
as §1

Experiment [13] is filed under the species Mus musculus. Briefly: Tissue acid-soluble sulfhydryl levels of liver of ICR/Ha mice. P<0.005. It is filed as functional. In outline:
as §2

The species entered for experiment [14] is Mus musculus. Briefly: GST activity in the cytosols of small bowel mucosa of ICR/Ha mice was determined by using 1-Chloro-2,4-dinitrobenzene as the substrate. It is filed as functional. In outline: as §1
For experiment [15], the species on record is Mus musculus. Briefly: Tissue acid-soluble sulfhydryl levels of small bowel mucosa of ICR/Ha mice. P < 0.005. In kind it is functional. In outline: as §2
The species entered for experiment [16] is Mus musculus. Nature of the experiment: GST activity in the cytosols of small bowel mucosa of ICR/Ha mice was determined by using 1-Chloro-2,4-dinitrobenzene as the substrate. It is filed as functional. In outline: as §1
Experiment [17] can be described thus: Tissue acid-soluble sulfhydryl levels of liver of ICR/Ha mice. It is filed as functional, Mus musculus. In outline: as §2

Molecules are shown by their SMILES.

Take `C[C@@]12C=Cc3occc3C1CC[C@]13CCC(CCC12)C3` (some centres not stated): the Specific activity in the experiment filed under Mus musculus [1] is recorded as 1.18 uM min-1 (mg of protein)-1. In addition, the SH level in the experiment listed under Mus musculus [2] was found to be 7.8 µmol/g; in experiment [3], 9.5 µM/g. Besides, the Ratio in experiment [4] is 1.2; in experiment [6], 0.9; in experiment [7] it was 1.1; in experiment [9], 2.1; in the experiment listed under Mus musculus [10], 1.2; in [11], 3.9. For the same compound, the Specific activity (uM min-1 (mg of protein)-1) was determined as 0.63 in experiment [5], 0.36 in experiment [8] and 3.06 in experiment [12].
As for `CC(=O)OC[C@@]1(O)C[C@@]23CCC4[C@H]5CCO[C@H]5CC[C@@]4(C)C2CCC1C3` (some centres not stated), the SH level in the experiment filed under Mus musculus [13] was found to be 14.3 µM/g; in the experiment listed under Mus musculus [15] it was 8.2 µM/g. For the same compound, the Specific activity in the experiment filed under Mus musculus [14] is on record as 0.41 uM min-1 (mg of protein)-1. The Ratio in experiment [7] was found to be 1.42; in [9], 1.06; in the experiment filed under Mus musculus [10], 1.4; in experiment [11], 1. Further, in [12], the Specific activity (uM min-1 (mg of protein)-1) was 1.25.
As for `C[C@@]12CC[C@@H]3OCC[C@@H]3C1CC[C@@]13CC(CCC12)[C@@](O)(CO)C3` (some centres not stated), the SH level in the experiment filed under Mus musculus [2] came out at 7.4 µmol/g; in [3], 14.5 µM/g. Besides, the Ratio in experiment [7] amounted to 1.44; in [9] it was 1.25; in the experiment listed under Mus musculus [10], 1.2; in experiment [11], 1.4. In experiment [12], this compound registered a Specific activity (uM min-1 (mg of protein)-1) of 1.48. Moreover, the Specific activity in the experiment listed under Mus musculus [16] is 0.54 uM min-1 (mg of protein)-1.
With `CC1(O)C[C@@]23CCC4c5ccoc5CC[C@@]4(C)C2CCC1C3` (some centres not stated), the Specific activity in the experiment listed under Mus musculus [1] is listed as 1.3 uM min-1 (mg of protein)-1. The SH level in the experiment listed under Mus musculus [2] was found to be 8.6 µmol/g; in [17] it was 16.3 µM/g. Further, the Ratio came to 1 in experiment [4]; 1 in [6]; 2.1 in experiment [7]; 1.4 in experiment [9]; 1.6 in the experiment listed under Mus musculus [10]; 3.6 in experiment [11]. Also, the Specific activity (uM min-1 (mg of protein)-1) in experiment [5] worked out at 0.76; in [8], 0.27; in [12], 2.26.
As for `C[C@@]12CCc3occc3C1CC[C@]13CC(O)C(CCC12)C3` (some centres not stated), the Specific activity in the experiment listed under Mus musculus [1] is listed as 1.52 uM min-1 (mg of protein)-1. For the same compound, the figures for the SH level (in the experiment filed under Mus musculus [2]; in experiment [17]) were 11.9 µmol/g and 12.8 µM/g, respectively. Further, the Ratio in experiment [4] worked out at 0.8; in experiment [6] it was 1.2; in [7], 1.7; in [9], 1.5; in the experiment listed under Mus musculus [10], 2.2; in experiment [11] it was 4.2. The Specific activity (uM min-1 (mg of protein)-1) in [5] worked out at 0.91; in experiment [8], 0.2; in experiment [12], 2.54.

The record behind these values is ChEMBL document CHEMBL1123806, “Effects of derivatives of kahweol and cafestol on the activity of glutathione S-transferase in mice” (1987).
